CHOP UPR activ: activators of apoptotic arm of unfolded protein response (CHOP). CHO-CHOP luciferase reporter, UPR activation, luminescence; percent of tunicamycin response over DMSO baseline. activation, % at 10 µM. hit rate 0.34% among 330,000. AID 449763;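 active = at 10 µM dose, activation of 40% or more, normalized to positive control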
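Material: CHO-CHOP cells, stable luciferase reporter of PERK-eIF2a-CHOP signalling; quantity: 500 reporter cells seeded per well; buffer or medium: F12 medium containing 10% fetal bovine serum; compound: one dose, 10 µM in 0.5% DMSO; incubation: 6 h compound treatment, 37 °C; measured by: Steady-Glo luciferase luminescence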
Mdm2-MdmX inh: inhibitors of human Mdm2/MdmX interaction; inhibition, % at 8 µM; SaOS-2 split-luciferase Mdm2/MdmX complementation, luminescence; hit rate 3% among 330,000; O15151+Q00987;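 active = inhibition of at least 50% at 8 µM in the primary screen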
Target sequence (O15151 whole entry, looked up): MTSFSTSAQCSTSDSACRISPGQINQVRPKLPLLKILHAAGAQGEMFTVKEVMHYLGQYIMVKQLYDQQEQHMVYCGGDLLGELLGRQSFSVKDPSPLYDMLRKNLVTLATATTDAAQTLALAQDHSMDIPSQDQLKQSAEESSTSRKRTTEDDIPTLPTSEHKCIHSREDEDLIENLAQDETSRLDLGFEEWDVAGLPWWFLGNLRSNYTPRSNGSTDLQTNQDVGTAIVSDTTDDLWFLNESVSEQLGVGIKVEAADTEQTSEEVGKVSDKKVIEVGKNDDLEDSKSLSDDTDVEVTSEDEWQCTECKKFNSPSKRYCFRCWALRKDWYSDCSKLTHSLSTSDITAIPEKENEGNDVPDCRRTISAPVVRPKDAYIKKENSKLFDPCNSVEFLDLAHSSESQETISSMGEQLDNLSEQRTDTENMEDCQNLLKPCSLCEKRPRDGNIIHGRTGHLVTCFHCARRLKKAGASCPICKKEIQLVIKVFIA
Target sequence (Q00987 whole entry, looked up): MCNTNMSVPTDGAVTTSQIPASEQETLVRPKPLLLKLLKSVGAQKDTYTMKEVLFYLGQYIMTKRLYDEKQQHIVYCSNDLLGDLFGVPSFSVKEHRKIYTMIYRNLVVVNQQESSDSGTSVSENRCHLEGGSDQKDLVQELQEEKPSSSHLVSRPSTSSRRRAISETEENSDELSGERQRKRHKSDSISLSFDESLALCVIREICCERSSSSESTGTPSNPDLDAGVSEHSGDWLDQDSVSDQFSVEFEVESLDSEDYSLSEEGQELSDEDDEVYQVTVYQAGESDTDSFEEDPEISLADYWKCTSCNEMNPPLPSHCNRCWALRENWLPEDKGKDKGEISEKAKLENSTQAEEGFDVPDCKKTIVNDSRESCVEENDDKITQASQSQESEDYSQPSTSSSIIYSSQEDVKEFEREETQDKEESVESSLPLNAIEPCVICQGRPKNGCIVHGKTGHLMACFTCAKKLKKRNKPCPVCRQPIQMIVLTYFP
Exocytosis inh: blocks lytic granule exocytosis. TALL-104 LAMP-1 surface exposure, flow cytometry; cells stimulated with thapsigargin and PMA. inhibition, % at 10 µM. hit rate 0.66% among 360,000;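 active = inhibition above about 55%, limit read from the data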
ABHD5 PLIN5 PPI: blocks binding of human ABHD5 to perilipin-5; Split G. princeps luciferase complementation, luminescence, 4 h; inhibition, % at 4 µM; hit rate 0.78% among 360,000;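 active = inhibition above the mean inhibition across every tested compound plus 3 SD, cut at about 22% in these data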
UPR XBP1 act: activators of adaptive arm of unfolded protein response (XBP1); CHO-XBP1 luciferase reporter, IRE1-XBP1 UPR activation, luminescence; percent of tunicamycin response, DMSO as zero; activation, % at 20 µM; hit rate 0.33% among 330,000; AID 463104;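 active = versus positive control, 20 µM dose yields 30% or more activation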
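assay system = CHO-XBP1 luciferase reporter cells | amount = 1000 cells/well | buffer or medium = F12 plus 10% FBS | compound dosing = single point, 20 µM final compound, 1% DMSO | incubation = 16-18 h cell attachment at 37 °C, then 6 h compound exposure | detection = Steady-Glo luminescence read | controls = tunicamycin 10 µg/mL and vehicle-only wells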
Mdm2-MdmX conf: human Mdm2/MdmX binding inhibition, confirmed. AID 489028. inhibition, % at 8 µM. hit rate 55% among 10,000. luminescent assay. shares compounds with Mdm2-MdmX inh; in the data active = inhibition above about 40%
FLuc counter: counter-screen for Mdm2/MdmX inhibitors: full-length luciferase | SaOS-2 full-length luciferase counterscreen, luminescence | shares compounds with Mdm2-MdmX inh | inhibition, % at 8 µM | hit rate 77% among 6,200;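 active = mean inhibition at 8 µM reaching about 37%, which flags the compound as non-specific, limit read from the data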;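 also: p53-null SaOS-2 cells with luciferase driven by a doxycycline-inducible promoter; compound on cells about two nights before reading with doxycycline added after day one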
Of the large screens only hits and unclear results are named; the others gave an inactive call (follow-up assays come after a bar, where shown). The list is not random: actives were taken first. Their share in the collection is about 4%.

Cc1cccc(N2CCN(C(=O)c3c(-c4ccccc4Cl)noc3C)CC2)c1C	Mdm2-MdmX inh 59 | Mdm2-MdmX conf 76 | FLuc counter 71
CC1CN(c2ncnc3c2oc2ccccc23)CC(C)O1 (stereo not given)	none
COc1ccc(/C=C2/SC(=S)N(CCCC(=O)Nc3cccc(O)c3)C2=O)cc1	Mdm2-MdmX inh 83, Exocytosis inh 97 | Mdm2-MdmX conf 43 | FLuc counter inactive
CC[C@H](C)[C@@H]1NC(=O)[C@H]([C@@H](C)CC)NC(=O)[C@@H](CC(C)C)NC(=O)[C@H](Cc2ccccc2)NC(=O)[C@H](Cc2ccccc2)NC(=O)[C@@H]2CCCN2C(=O)[C@@H]2CCCN2C(=O)[C@H](C(C)C)NC(=O)[C@H](CC(C)C)NC1=O	Mdm2-MdmX inh 52 | Mdm2-MdmX conf inactive
COc1cc(NS(=O)(=O)c2ccc3c(c2)oc(=O)n3C)cc(OC)c1OC	Mdm2-MdmX inh 57.2 | Mdm2-MdmX conf inactive
CSc1nc2c([nH]1)c(=S)n(C)c(=O)n2C	none (no result: CHOP UPR activ, Mdm2-MdmX inh, UPR XBP1 act)
Oc1cccc(/C=C/c2ccc3cccc(O)c3n2)c1	none
O=C(/C=C\Nc1ccc2c(c1)OCO2)c1ccccn1	Mdm2-MdmX inh 72 | Mdm2-MdmX conf 65 | FLuc counter 39
O=C(Nc1ccc(Cl)cn1)c1ccc(-c2cc(Cl)ccc2Cl)o1	Mdm2-MdmX inh 74 | Mdm2-MdmX conf inactive
CN1OC[C@@H]2CN(C(=O)CCc3ccccc3)[C@H](c3ccccc3Br)C[C@@H]21	none (no result: CHOP UPR activ, Mdm2-MdmX inh, UPR XBP1 act)
COc1ccc(CNCc2cn(-c3cccc(F)c3)nc2-c2ccc(C)o2)cc1	Mdm2-MdmX inh 51.7 | Mdm2-MdmX conf inactive
COCCn1c(C)cc(C(=O)CSc2n[nH]c(N)n2)c1C	none
O=c1cc(O)nc[nH]1	none
O=C(Oc1cccc(/C=N/Nc2nc(N3CCOCC3)nc(N3CCOCC3)n2)c1)c1ccco1	none
Cc1ccc(C(=O)N2CCC3(CC2)Oc2ccc(Cl)cc2C(=O)C32CC(c3cccnc3)=NO2)s1 (stereo not given)	none
O=[N+]([O-])c1cnc2ccccc2c1	none
COc1cc(-c2noc(C)c2C#CCO)cc(OC)c1OC	none
Cc1ccc(S(=O)(=O)N2C[C@@H]3[C@H]4CC[C@H](C4)[C@@H]3[C@@H](C)[C@@H]2c2cn(Cc3ccccc3)c3ccc(F)cc23)cc1	none
CC[n+]1c(/C=C/c2c[nH]c3ccccc23)ccc2cc(C)ccc21	Mdm2-MdmX inh 72 (no result: Exocytosis inh, ABHD5 PLIN5 PPI) | Mdm2-MdmX conf 56 | FLuc counter 73
Cc1ccc(NC(=O)c2cc(-c3ccco3)on2)cc1	none
CNC(=O)CSc1nc2nc(C)cc(C)n2n1	none
O=C(Cn1c(=O)c2c(ncn2C2CCCC2)n(Cc2ccccc2)c1=O)N1CCc2ccccc21	none
N/C(=N\OC(=O)N1CCOCC1)c1ccccc1	Mdm2-MdmX inh 64 | Mdm2-MdmX conf inactive
COc1cc(-c2nnc(NC(=O)CCS(=O)(=O)c3ccc(F)cc3)o2)cc(OC)c1OC	Mdm2-MdmX inh 71.5 | Mdm2-MdmX conf 69.2 | FLuc counter 47.6
Clc1ccc(-n2ncc3c(N4CCCCCC4)ncnc32)cc1	Mdm2-MdmX inh 91.3 | Mdm2-MdmX conf 87.8 | FLuc counter 97.7
Cc1ccc(N=Cc2nc(/C=C/c3cccc([N+](=O)[O-])c3)oc2O)cc1	Mdm2-MdmX inh 94 | Mdm2-MdmX conf inactive
COC(=O)NC(=C(Cl)Cl)S(=O)(=O)c1ccccc1	Mdm2-MdmX inh 54.6 | Mdm2-MdmX conf inactive
CCOc1ccc(/C=C/C(O)=C2/C(=O)N(C)C3(C)CC2c2ccccc2O3)cc1OC (stereo not given)	Mdm2-MdmX inh 67 | Mdm2-MdmX conf 69 | FLuc counter 41
Cc1cccc(NC(=O)CNC(=O)N2CC(=O)Nc3ccccc32)c1C	none
CC(=O)c1cnc(N(C)C)s1	none
N#Cc1ccccc1NC(=O)C1SC(=Nc2ccccc2)C(C(=O)Nc2ccc(Cl)cc2)=C1N (stereo not given)	none
CN1CCN(CCCNC(=O)c2ccc3c(Cl)c4c(nc3c2)CCCC4)CC1	Mdm2-MdmX inh 76 | Mdm2-MdmX conf 42 | FLuc counter 58
CCOc1ccccc1NC(=O)CN(c1ccc(OC)cc1)S(=O)(=O)c1c(C)noc1C	Mdm2-MdmX inh 58 | Mdm2-MdmX conf 56 | FLuc counter 60
CC(C)CCNC(=O)c1ccc(CSCc2cccc(F)c2)o1	none
CCCn1c(N)c(C(=O)CSc2nc3ccccc3s2)c(=O)[nH]c1=O	Mdm2-MdmX inh 82 | Mdm2-MdmX conf 79 | FLuc counter 49
Cc1ccccc1COC(=O)c1cc([N+](=O)[O-])ccc1N1CCOCC1	none
COc1cccc(-c2nn(C)c3sc(C(=O)NCc4ccccn4)cc23)c1	Mdm2-MdmX inh 55.3 | Mdm2-MdmX conf 41.2 | FLuc counter 76.8
O=C(COc1ccc(Br)cc1)N1CCOCC1	none
Cc1cccc(C)c1OCc1nnc(SCC(=O)Nc2cccc(C(=O)N3CCOCC3)c2)n1C	Mdm2-MdmX inh 52.6 | Mdm2-MdmX conf inactive
Cc1cc(C)cc(-c2nnc(SCC(=O)c3c(N)n(C4CC4)c(=O)[nH]c3=O)o2)c1	Mdm2-MdmX inh 54 | Mdm2-MdmX conf inactive
CCOc1ccc(-n2nc3ccc(NC(=O)CC)cc3n2)cc1	none
O=C(Nc1ccc(F)c(Cl)c1)Nc1csc2ccccc12	Mdm2-MdmX inh 94 | Mdm2-MdmX conf 58 | FLuc counter inactive
COc1cccc(/C=C2/SC(=S)N(CCC(=O)N3CCOCC3)C2=O)c1	Mdm2-MdmX inh 53.5 | Mdm2-MdmX conf inactive
COc1ccccc1/C=C/C1(C(=O)NC2CCCC2)CC(=O)N1c1ccc(C)cc1 (stereo not given)	none
COc1cc(C(=O)Nc2nnc(SC)s2)c([N+](=O)[O-])cc1OC	none
O=C(O)CCC(=O)N1CCc2cc(S(=O)(=O)NC3CCCc4ccccc43)ccc21 (stereo not given)	none
O=C(OCc1nc(-c2ccccc2)oc1COC(=O)c1ccco1)c1ccco1	none
COc1cc2c(c(OC)c1OC)-c1ccc(SC)c(=O)cc1C(NC(=O)C(F)(F)F)CC2 (stereo not given)	none (no result: CHOP UPR activ, Mdm2-MdmX inh, UPR XBP1 act)
CC(=O)NNC(=O)CCn1c2c(c3ccccc31)CCCC2	none
CN(C)CCCN(Cc1cc2cc3c(cc2[nH]c1=O)OCO3)C(=S)Nc1cccc(Cl)c1	Mdm2-MdmX inh 59 | Mdm2-MdmX conf inactive
CCCCOc1cc(=O)[nH]c(=O)[nH]1	none
O=c1[nH]n2c(=O)c3c([nH]c2c1N=Nc1cccc(Cl)c1)CCCC3	none
N#C/C(=N/Nc1ccc(OC(F)(F)F)cc1)C(N)=S	Mdm2-MdmX inh 78.3 | Mdm2-MdmX conf 87.9 | FLuc counter inactive
Cc1ccc(/C=C2\SC(=S)N(CCC(=O)N3CCOCC3)C2=O)cc1	Mdm2-MdmX inh 56.8 | Mdm2-MdmX conf inactive
CCN1CCCc2cc(CN(CCN3CCOCC3)C(=S)Nc3ccc(C)cc3)ccc21	none
CCc1ccc2oc(C(=O)N3CCN(c4ccccc4OC)CC3)cc(=O)c2c1	Mdm2-MdmX inh 59.6 | Mdm2-MdmX conf 49.5 | FLuc counter 40.4

Assay outcomes from PubChem.
